Results as given in ChEMBL document CHEMBL1148782, “Inhibitors of tumor progression loci-2 (Tpl2) kinase and tumor necrosis factor alpha (TNF-alpha) production: selectivity and in vivo antiinflammatory activity of novel 8-substituted-4-anilino-6-aminoquinoline-3-carbonitriles” (J Med Chem, 2007).
Converted amounts (≈) assume the structure as drawn. One block for each compound: values may come before it.

Assays:
[1] = system: Blood; assay: Inhibition of LPS-stimulated TNFalpha production in human blood; type: functional
[2] = system: Monocyte; assay: Inhibition of LPS-stimulated TNFalpha production in monocytes; type: functional, Homo sapiens
[3] = molecular target: Mitogen-activated protein kinase kinase kinase 8 (Homo sapiens, UniProt P41279); assay: Inhibition of Tpl2 by ELISA
Chain of Mitogen-activated protein kinase kinase kinase 8 (P41279 whole entry): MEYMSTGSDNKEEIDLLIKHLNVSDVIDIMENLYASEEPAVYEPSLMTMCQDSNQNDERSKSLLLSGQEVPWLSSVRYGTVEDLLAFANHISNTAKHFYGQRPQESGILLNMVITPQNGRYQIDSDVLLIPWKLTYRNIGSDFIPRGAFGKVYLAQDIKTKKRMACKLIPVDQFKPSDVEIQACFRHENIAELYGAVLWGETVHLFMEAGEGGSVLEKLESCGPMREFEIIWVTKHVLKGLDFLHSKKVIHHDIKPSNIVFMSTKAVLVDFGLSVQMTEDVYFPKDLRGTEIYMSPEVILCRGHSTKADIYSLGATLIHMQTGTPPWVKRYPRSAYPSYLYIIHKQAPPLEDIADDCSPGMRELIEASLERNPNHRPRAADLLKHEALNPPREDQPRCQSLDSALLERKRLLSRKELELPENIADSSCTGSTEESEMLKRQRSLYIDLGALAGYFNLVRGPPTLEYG

[4] = molecular target: Epidermal growth factor receptor (Homo sapiens, UniProt P00533)
Chain of Epidermal growth factor receptor (P00533 whole entry): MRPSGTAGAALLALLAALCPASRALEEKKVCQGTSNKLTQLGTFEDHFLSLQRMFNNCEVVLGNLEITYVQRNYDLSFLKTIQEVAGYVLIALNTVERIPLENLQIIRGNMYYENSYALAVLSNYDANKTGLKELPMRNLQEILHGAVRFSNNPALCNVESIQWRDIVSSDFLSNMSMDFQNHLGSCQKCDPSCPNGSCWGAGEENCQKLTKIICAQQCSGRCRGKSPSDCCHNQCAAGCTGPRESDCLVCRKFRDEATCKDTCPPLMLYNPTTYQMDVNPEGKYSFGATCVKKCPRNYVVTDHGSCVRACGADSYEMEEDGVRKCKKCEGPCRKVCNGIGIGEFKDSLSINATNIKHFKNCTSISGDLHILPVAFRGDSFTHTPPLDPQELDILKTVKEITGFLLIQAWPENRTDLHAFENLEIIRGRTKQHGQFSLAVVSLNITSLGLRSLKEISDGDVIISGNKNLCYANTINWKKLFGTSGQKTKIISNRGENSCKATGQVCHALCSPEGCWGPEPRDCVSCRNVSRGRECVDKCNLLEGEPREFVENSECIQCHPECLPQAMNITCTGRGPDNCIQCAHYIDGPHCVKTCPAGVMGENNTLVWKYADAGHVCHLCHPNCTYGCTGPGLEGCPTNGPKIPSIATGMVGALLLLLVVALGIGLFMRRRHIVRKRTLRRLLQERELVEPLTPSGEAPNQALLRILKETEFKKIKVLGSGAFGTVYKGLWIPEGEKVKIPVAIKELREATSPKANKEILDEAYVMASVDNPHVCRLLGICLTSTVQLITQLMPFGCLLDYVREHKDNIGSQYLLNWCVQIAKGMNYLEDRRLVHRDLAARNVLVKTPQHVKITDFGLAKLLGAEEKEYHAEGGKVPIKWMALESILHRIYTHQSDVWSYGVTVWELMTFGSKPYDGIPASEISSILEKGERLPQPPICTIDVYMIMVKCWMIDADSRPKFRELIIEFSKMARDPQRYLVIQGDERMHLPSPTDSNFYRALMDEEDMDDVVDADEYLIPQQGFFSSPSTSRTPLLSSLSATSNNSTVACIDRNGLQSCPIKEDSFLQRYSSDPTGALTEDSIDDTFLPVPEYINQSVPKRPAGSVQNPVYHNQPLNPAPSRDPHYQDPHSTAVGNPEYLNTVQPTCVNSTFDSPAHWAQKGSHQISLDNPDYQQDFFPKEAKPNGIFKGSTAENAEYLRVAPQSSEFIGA

[5] = system: Rattus norvegicus; assay: Inhibition of TNFalpha production in Sprague-Dawley rat at 10 mg/kg, po administered 1 hr prior to LPS challenge after 1.5 hrs; type: functional
[6] = molecular target: MAP kinase-activated protein kinase 2 (Homo sapiens, UniProt P49137); assay: Inhibition of MK2
Chain of MAP kinase-activated protein kinase 2 (P49137 whole entry): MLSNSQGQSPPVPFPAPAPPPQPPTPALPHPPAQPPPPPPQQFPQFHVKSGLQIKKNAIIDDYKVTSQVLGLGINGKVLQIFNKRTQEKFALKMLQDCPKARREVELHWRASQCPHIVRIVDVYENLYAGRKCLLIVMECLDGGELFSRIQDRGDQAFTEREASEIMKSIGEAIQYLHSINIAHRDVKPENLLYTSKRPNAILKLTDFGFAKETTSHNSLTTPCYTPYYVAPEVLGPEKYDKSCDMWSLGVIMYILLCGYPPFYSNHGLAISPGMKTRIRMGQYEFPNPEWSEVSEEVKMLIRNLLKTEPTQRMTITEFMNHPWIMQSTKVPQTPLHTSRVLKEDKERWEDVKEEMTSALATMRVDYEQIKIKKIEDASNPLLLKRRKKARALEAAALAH

[7] = molecular target: Protein kinase C theta type (Homo sapiens, UniProt Q04759); assay: Inhibition of PKCtheta
[8] = system: Rattus norvegicus; assay: AUC (0 to infinity) in Sprague-Dawley rat at 25 mg/kg, po; type: ADME, organism-based, Plasma; design: dose 25 mg/kg, route oral; details: in vivo
How it was run: (§1)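 Female Sprague-Dawley rats were dosed by the iv or oral route. Parameters are reported as means of individual-animal pharmacokinetic values.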

[9] = molecular target: cAMP-dependent protein kinase (PKA) (Homo sapiens, UniProt P22694+P17612+P22612); assay: Inhibition of PKA; type: protein assay
[10] = molecular target: Cytochrome P450 3A4 (Homo sapiens, UniProt P08684)
[11] = molecular target: Mitogen-activated protein kinase 8 (Homo sapiens, UniProt P45983); assay: Inhibition of Jnk1
Chain of Mitogen-activated protein kinase 8 (P45983 whole entry): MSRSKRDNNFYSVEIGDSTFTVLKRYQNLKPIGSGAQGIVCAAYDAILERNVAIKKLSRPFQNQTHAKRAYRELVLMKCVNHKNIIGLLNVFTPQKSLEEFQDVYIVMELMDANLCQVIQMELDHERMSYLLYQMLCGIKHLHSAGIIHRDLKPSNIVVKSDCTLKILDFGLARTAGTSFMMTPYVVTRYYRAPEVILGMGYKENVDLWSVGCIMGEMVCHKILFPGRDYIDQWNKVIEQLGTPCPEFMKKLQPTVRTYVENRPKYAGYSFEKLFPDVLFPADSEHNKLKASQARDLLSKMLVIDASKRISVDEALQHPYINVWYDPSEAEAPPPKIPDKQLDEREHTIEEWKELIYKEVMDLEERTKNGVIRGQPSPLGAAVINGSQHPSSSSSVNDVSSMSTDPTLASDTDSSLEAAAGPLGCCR

[12] = molecular target: Tyrosine-protein kinase BTK (Homo sapiens, UniProt Q06187); assay: Inhibition of BTK
[13] = Half life in Sprague-Dawley rat at 5 mg/kg, iv; type: ADME, organism-based; design: dose 5 mg/kg, route intravenous; details: in vivo; how it was run: as §1
[14] = Plasma clearance in Sprague-Dawley rat at 5 mg/kg, iv; type: ADME, organism-based; design: dose 5 mg/kg, route intravenous; how it was run: as §1
[15] = system: Rattus norvegicus; assay: Inhibition of TNFalpha production in Sprague-Dawley rat at 50 mg/kg, po administered 1 hr prior to LPS challenge after 1.5 hrs; type: functional
[16] = molecular target: Ribosomal protein S6 kinase beta-1 (Homo sapiens, UniProt P23443); assay: Inhibition of S6K
Chain of Ribosomal protein S6 kinase beta-1 (P23443 whole entry): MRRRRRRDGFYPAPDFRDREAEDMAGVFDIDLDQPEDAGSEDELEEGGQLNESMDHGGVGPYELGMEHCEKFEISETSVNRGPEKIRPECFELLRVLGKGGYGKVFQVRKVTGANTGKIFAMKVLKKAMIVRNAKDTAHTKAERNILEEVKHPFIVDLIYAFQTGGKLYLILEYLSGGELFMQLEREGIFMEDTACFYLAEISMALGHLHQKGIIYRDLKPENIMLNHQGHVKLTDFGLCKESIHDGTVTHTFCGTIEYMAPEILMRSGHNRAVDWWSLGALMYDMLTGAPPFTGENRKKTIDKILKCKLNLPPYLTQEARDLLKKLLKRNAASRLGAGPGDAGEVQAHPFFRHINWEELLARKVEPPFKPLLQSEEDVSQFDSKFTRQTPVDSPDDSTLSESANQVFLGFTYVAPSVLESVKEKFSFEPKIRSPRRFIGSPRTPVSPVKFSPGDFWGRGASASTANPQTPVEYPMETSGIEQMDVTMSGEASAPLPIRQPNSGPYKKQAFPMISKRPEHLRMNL

[17] = Plasma concentration in LPS challenged Sprague-Dawley rat at 50 mg/kg, po after 1 hr; type: ADME, organism-based; design: dose 50 mg/kg, route oral
[18] = Half life in Sprague-Dawley rat at 25 mg/kg, po; type: ADME, organism-based; design: dose 25 mg/kg, route oral; details: in vivo; how it was run: as §1
[19] = molecular target: Mitogen-activated protein kinase 14 (Homo sapiens, UniProt Q16539); assay: Inhibition of p38alpha
Chain of Mitogen-activated protein kinase 14 (Q16539 whole entry): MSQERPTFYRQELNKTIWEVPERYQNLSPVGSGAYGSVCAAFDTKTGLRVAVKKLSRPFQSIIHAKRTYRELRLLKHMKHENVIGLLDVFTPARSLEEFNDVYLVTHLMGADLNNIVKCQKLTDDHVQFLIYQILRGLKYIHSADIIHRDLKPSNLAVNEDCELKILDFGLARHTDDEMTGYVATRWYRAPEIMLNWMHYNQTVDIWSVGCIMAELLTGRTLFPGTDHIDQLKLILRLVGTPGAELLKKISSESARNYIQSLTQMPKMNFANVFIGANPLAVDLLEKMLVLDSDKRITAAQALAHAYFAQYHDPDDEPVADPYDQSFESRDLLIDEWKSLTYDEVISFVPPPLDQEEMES

[20] = molecular target: Tyrosine-protein kinase Lck (Homo sapiens, UniProt P06239); assay: Inhibition of LCK
[21] = Volume of distribution at steady state in Sprague-Dawley rat at 5 mg/kg, iv; type: ADME, organism-based; design: dose 5 mg/kg, route intravenous; details: in vivo, read-out: Vss; how it was run: as §1
[22] = molecular target: Proto-oncogene tyrosine-protein kinase Src (Homo sapiens, UniProt P12931); assay: Inhibition of Src
Chain of Proto-oncogene tyrosine-protein kinase Src (P12931 2-536 limits assumed): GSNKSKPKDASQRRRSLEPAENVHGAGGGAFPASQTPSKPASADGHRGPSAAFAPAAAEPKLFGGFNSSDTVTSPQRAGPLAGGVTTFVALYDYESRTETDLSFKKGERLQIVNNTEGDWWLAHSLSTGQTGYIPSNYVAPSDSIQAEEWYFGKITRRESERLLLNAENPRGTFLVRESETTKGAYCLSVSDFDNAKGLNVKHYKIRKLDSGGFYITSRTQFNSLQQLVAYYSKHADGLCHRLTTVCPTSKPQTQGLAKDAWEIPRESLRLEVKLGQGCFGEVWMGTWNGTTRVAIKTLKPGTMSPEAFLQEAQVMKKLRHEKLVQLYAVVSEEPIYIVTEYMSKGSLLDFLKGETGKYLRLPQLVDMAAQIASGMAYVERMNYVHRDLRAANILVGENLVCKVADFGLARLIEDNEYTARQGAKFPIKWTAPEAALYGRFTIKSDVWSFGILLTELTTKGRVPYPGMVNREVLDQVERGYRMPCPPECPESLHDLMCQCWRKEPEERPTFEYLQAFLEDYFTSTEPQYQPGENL

[23] = Plasma concentration in LPS challenged Sprague-Dawley rat at 50 mg/kg, po after 150 mins; type: ADME, organism-based; design: dose 50 mg/kg, route oral
[24] = Permeability at pH 7.4 by PAMPA method; type: ADME; details: read-out: permeability
How it was run: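 Passive permeability was measured by high-resolution PAMPA at pH 7.4.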

[25] = Bioavailability in Sprague-Dawley rat at 25 mg/kg, po; type: ADME, organism-based; details: in vivo; how it was run: as §1
[26] = molecular target: Protein kinase C alpha type (Homo sapiens, UniProt P17252); assay: Inhibition of PKCalpha
[27] = molecular target: Tyrosine-protein kinase Lyn (Homo sapiens, UniProt P07948); assay: Inhibition of LYN
[28] = molecular target: Glycogen synthase kinase-3 beta (Homo sapiens, UniProt P49841); assay: Inhibition of GSKbeta
Chain of Glycogen synthase kinase-3 beta (P49841 whole entry): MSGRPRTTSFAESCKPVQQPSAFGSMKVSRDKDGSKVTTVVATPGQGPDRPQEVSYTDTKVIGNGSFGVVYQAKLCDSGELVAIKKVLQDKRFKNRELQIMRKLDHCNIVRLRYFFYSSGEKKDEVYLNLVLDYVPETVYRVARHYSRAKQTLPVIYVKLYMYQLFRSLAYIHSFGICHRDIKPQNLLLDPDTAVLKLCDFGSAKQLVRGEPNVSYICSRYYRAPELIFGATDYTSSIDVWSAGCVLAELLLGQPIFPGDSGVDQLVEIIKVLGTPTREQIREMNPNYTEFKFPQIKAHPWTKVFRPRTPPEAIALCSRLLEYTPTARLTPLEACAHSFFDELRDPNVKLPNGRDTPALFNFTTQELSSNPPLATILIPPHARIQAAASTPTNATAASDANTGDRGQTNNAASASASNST

[29] = physchem; details: buffer, pH 7.4
[30] = molecular target: CYP3A4 (Homo sapiens, UniProt P08684); assay: Inhibition of CYP3A4 at 3 uM; type: ADME

SMILES: N#Cc1cnc2ccc(NCc3c[nH]cn3)cc2c1Nc1ccc(F)c(Cl)c1
- Activity [1]: 3.3 µM
- Inhibitory concentration [2]: 600 nM

SMILES: CC#CCOc1ccc(S(=O)(=O)N2CCSC(C)(C)[C@@H]2C(=O)NO)cc1
- inhibition in vivo at 10 mg/kg [5]: 85%

SMILES: CCc1[nH]cnc1CNc1cc(Cl)c2ncc(C#N)c(Nc3ccc(F)c(Cl)c3)c2c1
- Activity [1]: 7.5 µM

SMILES: Cn1nccc1CNc1cc(Br)c2ncc(C#N)c(Nc3ccc(F)c(Cl)c3)c2c1
- Activity [1]: >20 µM
- Inhibitory concentration [2]: 665 nM

SMILES: CC(C)c1[nH]cnc1CNc1cc(Cl)c2ncc(C#N)c(Nc3ccc(F)c(Cl)c3)c2c1
- Activity [1]: 5.8 µM

SMILES: CC(C)c1[nH]cnc1CNc1cc(Br)c2ncc(C#N)c(Nc3ccc(F)c(Cl)c3)c2c1
- Activity [1]: >20 µM
- Inhibitory concentration [2]: 2200 nM

SMILES: CN(C)CCCc1[nH]cnc1CNc1cc(Cl)c2ncc(C#N)c(Nc3ccc(F)c(Cl)c3)c2c1
- Activity [1]: 15.2 µM

Second part, led by results:

- IC50 [3]: 0.16 µM
- IC50 [4]: > 20 µM
SMILES: N#Cc1cnc2c(C(F)(F)F)cc(NCc3c[nH]cn3)cc2c1Nc1ccc(F)c(Cl)c1
- Activity [1]: >10 µM
- Inhibitory concentration [2]: 600 nM

- IC50 [4]: 5 µM
SMILES: C[S+]([O-])c1cc(NCc2c[nH]cn2)cc2c(Nc3ccc(F)c(Cl)c3)c(C#N)cnc12 (stereo unspecified)
- Activity [1]: 13.3 µM
- Inhibitory concentration [2]: 2130 nM

- IC50 [4]: > 20 µM
SMILES: CN(C)C(=O)c1cc(NCc2c[nH]cn2)cc2c(Nc3ccc(F)c(Cl)c3)c(C#N)cnc12
- Activity [1]: >10 µM
- Inhibitory concentration [2]: >1000 nM

- IC50 [3]: 0.13 µM
- IC50 [4]: 2.08 µM
SMILES: COc1cc(NCc2c[nH]cn2)cc2c(Nc3ccc(F)c(Cl)c3)c(C#N)cnc12
- Activity [1]: >10 µM
- Inhibitory concentration [2]: 3000 nM

- IC50 [6]: 87.1 µM
- IC50 [7]: > 50 µM
- AUC/dose [8]: 142 ng·kg·h/mg/mL
- IC50 [9]: > 100 µM
- IC50 [10]: 15 µM
- IC50 [11]: 31 µM
- IC50 [12]: > 10 µM
- half-life [13]: 5 h
- clearance [14]: 50 mL/min/kg
- IC50 [16]: 83.1 µM
- concentration at 1 h [17]: 1100 nM
- half-life [18]: 4 h
- IC50 [19]: > 40 µM
- IC50 [20]: 4.5 µM
- Vd [21]: 14.1 L/kg
- IC50 [22]: > 40 µM
- concentration at 2.5 h [23]: 550 nM
- Papp [24]: < 5 ×10⁻⁶ cm/s
- bioavailability [25]: 42%
- IC50 [26]: > 40 µM
- IC50 [27]: > 30 µM
- IC50 [28]: > 10 µM
- solubility [29]: < 10 µg/mL
SMILES: Cn1cnc(CNc2cc(Br)c3ncc(C#N)c(Nc4ccc(F)c(Cl)c4)c3c2)c1
- Activity [1]: 6.3 µM
- inhibition in vivo at 50 mg/kg [15]: 50%
- Inhibitory concentration [2]: 670 nM

- IC50 [6]: > 40 µM
- AUC/dose [8]: < 10 ng·kg·h/mg/mL
- IC50 [9]: > 40 µM
- IC50 [11]: > 40 µM
- IC50 [16]: > 40 µM
- half-life [18]: 2.6 h
- IC50 [19]: > 40 µM
- IC50 [22]: > 40 µM
- IC50 [26]: > 40 µM
- inhibition at 3 µM [30]: 66%
SMILES: CN(C)CCCn1cc(CNc2cc(Br)c3ncc(C#N)c(Nc4ccc(F)c(Cl)c4)c3c2)nn1
- Activity [1]: 3.08 µM
- Inhibitory concentration [2]: 221 nM

- IC50 [3]: 0.2 µM
SMILES: N#Cc1cnc2c(Cl)cc(NCC(=O)O)cc2c1Nc1ccc(F)c(Cl)c1
- Activity [1]: >20 µM
- Inhibitory concentration [2]: >5000 nM

- IC50 [3]: > 5 µM
SMILES: N#Cc1cnc2c(Br)cc(NC(=O)Cc3cnc[nH]3)cc2c1Nc1ccc(F)c(Cl)c1

- IC50 [3]: 0.01 µM
- IC50 [4]: 3.3 µM
- solubility [29]: 2 µg/mL (≈ 4.24 µM)
SMILES: N#Cc1cnc2c(Br)cc(NCc3c[nH]cn3)cc2c1Nc1ccc(F)c(Cl)c1
- Activity [1]: >10 µM
- Inhibitory concentration [2]: 370 nM
